Source: ChEMBL document CHEMBL4229527, “Design and synthesis of novel pyrimido[5,4-d]pyrimidine derivatives as GPR119 agonist for treatment of type 2 diabetes” (Bioorg Med Chem, 2018)

What was measured:
[1] = target: T1, Glucose-dependent insulinotropic receptor (Homo sapiens, UniProt Q8TDV5); assay: Agonist activity at human GPR119 expressed in CHOK1 cells assessed as cAMP accumulation after 1 hr by ultra LANCE assay; assay type: functional, cell-based
T1 sequence (Q8TDV5 whole entry): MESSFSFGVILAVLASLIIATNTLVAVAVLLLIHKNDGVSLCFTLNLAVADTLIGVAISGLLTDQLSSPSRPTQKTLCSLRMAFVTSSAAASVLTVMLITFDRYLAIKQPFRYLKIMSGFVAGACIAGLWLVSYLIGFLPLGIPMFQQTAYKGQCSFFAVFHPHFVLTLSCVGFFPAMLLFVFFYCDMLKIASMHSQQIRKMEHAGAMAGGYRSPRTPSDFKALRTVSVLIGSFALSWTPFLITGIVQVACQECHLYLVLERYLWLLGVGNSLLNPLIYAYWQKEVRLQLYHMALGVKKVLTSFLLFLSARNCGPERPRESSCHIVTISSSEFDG
How it was run: (§1)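 hGPR119-transfected cells were centrifuged and resuspended in cAMP assay buffer (HBSS, 0.1% BSA, 0.5 mM IBMX). They were treated with compounds over a concentration range for 1 h. Eu-cAMP tracer and ULight anti-cAMP lysis solutions were then added, with 1 h at room temperature. LANCE Ultra TR-FRET read, triplicates per concentration. EC50 is the concentration giving 50% cAMP stimulation; %max is relative to GSK-1292263 maximal effect.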

[2] = target: T2, Glucose-dependent insulinotropic receptor (Homo sapiens) (UniProt Q8TDV5); assay: Agonist activity at human GPR119 expressed in CHOK1 cells assessed as cAMP accumulation after 1 hr by ultra LANCE assay relative to GSK1292263; assay type: functional, cell-based; how it was run: as §1
T2 sequence (whole entry): T1 sequence (Q8TDV5 whole entry)

Mus musculus [3] = assay: Antidiabetic activity in C57BL/6N mouse assessed as reduction in blood glucose AUC (0 to 120 mins) at 300 mg/kg administered as single dose after 16 hrs of starvation followed by glucose challenge at 4 hrs post dose by OGTT relative to control; assay type: functional; design: scale not given: the % may be the effect or the level left
How it was run: (§2)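 C57BL/6N mice were fasted 16 h and given a single dose: vehicle (0.5% sodium carboxymethylcellulose, 10 mL/kg), test compounds at 5 or 15 mg/kg, or metformin at 300 mg/kg. A glucose challenge (3 g/kg, oral) followed 4 h later. Blood glucose was read at 0, 15, 30, 60, 90 and 120 min for AUC0–2h. n = 8; mean ± SE versus vehicle.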

Mus musculus [4] = assay: Antidiabetic activity in C57BL/6N mouse assessed as reduction in blood glucose AUC (0 to 120 mins) administered as single dose after 16 hrs of starvation followed by glucose challenge at 4 hrs post dose by OGTT; assay type: functional, organism-based; how it was run: as §2
Mus musculus [5] = assay: Antidiabetic activity in C57BL/6N mouse assessed as reduction in blood glucose AUC (0 to 120 mins) at 5 mg/kg administered as single dose after 16 hrs of starvation followed by glucose challenge at 4 hrs post dose by OGTT relative to control; assay type: functional; design: scale not given: the % may be the effect or the level left; how it was run: as §2
Mus musculus [6] = assay: Antidiabetic activity in C57BL/6N mouse assessed as reduction in blood glucose AUC (0 to 120 mins) at 15 mg/kg administered as single dose after 16 hrs of starvation followed by glucose challenge at 4 hrs post dose by OGTT relative to control; assay type: functional; design: scale not given: the % may be the effect or the level left; how it was run: as §2

SMILES | EC50 [1] [nM] | %max [2] [%] | Activity (Mus musculus [3]) [%] | Activity (Mus musculus [4]) | Activity (Mus musculus [5]) [%] | Activity (Mus musculus [6]) [%]
CC(C)(C)OC(=O)N1[C@@H]2CC[C@H]1C[C@H](Nc1ncnc3c(Nc4ccc(S(C)(=O)=O)cc4F)ncnc13)C2 | 452 | 65.3 | – | – | – | –
CC(C)(C)OC(=O)N1[C@@H]2CC[C@H]1C[C@@H](Nc1ncnc3c(Nc4ccc(S(C)(=O)=O)cc4)ncnc13)C2 | 44 | 72.9 | – | – | – | –
CN(C)C(=N)NC(=N)N [METFORMIN] | – | – | 18.2 | – | – | –
CC(C)(C)OC(=O)N1[C@@H]2CC[C@H]1C[C@H](Oc1ncnc3c(Nc4ccc(C#N)cc4F)ncnc13)C2 | > 10000 | 36.4 | – | – | – | –
CC(C)(C)OC(=O)N1[C@@H]2CC[C@H]1C[C@@H](Nc1ncnc3c(Nc4ccc(S(C)(=O)=O)cc4F)ncnc13)C2 | 2.2 | 87.5 | – | Dose-dependent effect | 6.4 | 13.5
CC(C)(C)OC(=O)N1CCC(Oc2ncnc3c(Nc4ccc(C#N)cc4F)ncnc23)CC1 | 1000 | 53.4 | – | – | – | –
CC(C)(C)OC(=O)N1[C@@H]2CC[C@H]1C[C@@H](Nc1ncnc3c(Nc4ccc(C#N)cc4F)ncnc13)C2 | 8.1 | 83.8 | – | Dose-dependent effect | 3.5 | 8.9
CC(C)(C)OC(=O)N1CCC(Nc2ncnc3c(Nc4ccc(S(C)(=O)=O)cc4)ncnc23)CC1 | 345 | 61.3 | – | – | – | –
CC(C)(C)OC(=O)N1[C@@H]2CC[C@H]1C[C@@H](Oc1ncnc3c(Nc4ccc(C#N)cc4F)ncnc13)C2 | 36 | 78.9 | – | – | – | –
CC(C)(C)OC(=O)N1C[C@@H]2CC[C@H]1C[C@@H]2Nc1ncnc2c(Nc3ccc(C#N)cc3F)ncnc12 (relative stereo) | 49 | 73.3 | – | – | – | –
CC(C)(C)OC(=O)N1C[C@@H]2CC[C@H]1C[C@@H]2Nc1ncnc2c(Nc3ccc(S(C)(=O)=O)cc3)ncnc12 (relative stereo) | 179 | 71.8 | – | – | – | –
CC(C)(C)OC(=O)N1[C@@H]2CC[C@H]1C[C@H](Nc1ncnc3c(Nc4ccc(C#N)cc4F)ncnc13)C2 | 1700 | 58.1 | – | – | – | –
CC(C)(C)OC(=O)N1CCC(Nc2ncnc3c(Nc4ccc(C#N)cc4F)ncnc23)CC1 | 147 | 67.2 | – | – | – | –
CC(C)(C)OC(=O)N1C[C@@H]2CC[C@H]1C[C@H]2Nc1ncnc2c(Nc3ccc(C#N)cc3F)ncnc12 (relative stereo) | > 10000 | 31.7 | – | – | – | –
CC(C)(C)OC(=O)N1[C@@H]2CC[C@H]1C[C@H](Nc1ncnc3c(Nc4ccc(S(C)(=O)=O)cc4)ncnc13)C2 | 1400 | 47.5 | – | – | – | –
